Screening results as filed in PubChem.
CHT allo act – CHT positive allosteric modulators, primary screen, cell-based, membrane potential dye, choline EC20; High affinity choline transporter 1 (Homo sapiens), Q9GZV3; CHT-expressing cells; active compounds read high; LV-AA mutant CHT in HEK293 cells; B-score at 10 µM; actives 0.49% (n = 310,000);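 active = initial fluorescence not abnormally high and integrated response B-score, plate-corrected, over 3 SD above library mean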
CHT block – inhibitors of human choline transporter CHT. CHT-expressing cells, membrane potential dye, choline response; active compounds read low. actives 0.86% (n = 310,000). AID 488975, 2010. B-score at 10 µM. High affinity choline transporter 1 (Homo sapiens), Q9GZV3;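 active = B-score over 3 SD under the library average, and starting fluorescence ratio not unusually high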;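 also: choline stimulus applied at its EC90 after an EC20 pre-addition; B-score computed on integrated fluorescence ratio after choline addition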
procasp3 activ – activators of human procaspase-3 D3A mutant, primary screen, biochemical, absorbance, PC-3 D3A mutant, single concentration; actives 0.11% (n = 330,000); activation, % at 8.5 µM; recombinant procaspase-3 D3A, Ac-DEVD-pNA absorbance 405 nm;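 active = activation above the mean of all tested compounds plus 3 SD, cut at about 21% in these data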
Target sequence (P42574 whole entry D9A/D28A/D175A): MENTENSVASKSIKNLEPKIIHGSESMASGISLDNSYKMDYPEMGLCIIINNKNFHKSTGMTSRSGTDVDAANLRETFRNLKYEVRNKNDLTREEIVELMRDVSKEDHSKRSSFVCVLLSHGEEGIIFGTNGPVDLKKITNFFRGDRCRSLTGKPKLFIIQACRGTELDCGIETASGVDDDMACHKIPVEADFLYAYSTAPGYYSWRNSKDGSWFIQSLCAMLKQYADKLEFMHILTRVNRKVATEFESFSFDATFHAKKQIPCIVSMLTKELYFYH
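System: Procaspase-3 D3A mutant. Medium: Zinc-free 300 mM NaCl, 50 mM HEPES, 0.01% Triton X-100. Schedule: 1 h preincubation plus 2 h reaction at 25 °C. Measured by: 405 nm absorbance of p-nitroaniline, reads at 0 and 120 min. Read-out: percent activation relative to control range.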
proCasp7 act – procaspase-7 activators, primary screen, counter-screen for procaspase-3 activator project, biochemical, absorbance, HTS, human; Caspase-7 (Homo sapiens), P55210; recombinant procaspase-7, Ac-DEVD-pNA absorbance 405 nm; D23A/D198A/D206A triple mutant, cannot self-cleave; scale: DMSO 0, 5 µM enzyme 100; activation, % at 8.5 µM; actives 0.093% (n = 330,000); AID 463210, 2010;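 active = percent activation above the screen-wide mean plus 3 SD, cut at about 25% in these data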
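System: Procaspase-7 triple mutant (PC-7 D3A); measure: % activation from two-timepoint absorbance difference, scaled to controls; times: 1 h compound preincubation, 2 h substrate cleavage, 25 °C; also added: Ac-DEVD-pNA substrate, 400 µM as added; measured by: Epi-absorbance of released pNA at 405 nm, two timepoints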
PC3 dual counter – procaspase-3 activators, counter-screen for dual procaspase-3/7 activator project, biochemical, absorbance, PC-3 D3A mutant, human. 290 tested, under 10 active. recombinant PC-3 D3A, Ac-DEVD-pNA absorbance 405 nm; aspartates 9, 28, 175 changed to alanine; 100% = enzyme control. shares compounds with proCasp7 act. activation, % at 8.5 µM;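 active = mean percent activation across triplicates above a set limit taken from the earlier primary procaspase-3 screen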
Procasp7 act – activation of procaspase-7 enzyme – biochemical, absorbance, human, dual procaspase-3/-7 activator project, confirmation; shares compounds with proCasp7 act; 290 tested, under 10 active; activation, % at 8.5 µM; recombinant procaspase-7, Ac-DEVD-pNA absorbance 405 nm; D23A/D198A/D206A mutant that cannot self-cleave;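 active = mean activation above a set limit carried over from the earlier primary screen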
CHT block conf – CHT inhibitors, confirmation, cell-based, membrane potential dye, duplicate; shares compounds with CHT block; CHT-expressing cells, choline membrane potential dye; LV-to-AA substituted CHT, HEK293 cells; CHT activity remaining % of control (active compounds read low), % at 10 µM; actives 70% (n = 2,400);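 active = choline transporter activity left, mean of duplicates at 10 µM, below buffer-only control mean minus 3 SD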;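 also: depolarization triggered by choline at its EC90 following an EC20 pre-addition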
HEK293 CHT ctr – membrane potential effects in parental HEK293, counter-screen for CHT inhibitor project, cell-based, membrane potential dye | shares compounds with CHT block | choline response; active = decrease or increase beyond buffer ±3SD | membrane potential ratio readout (active if shifted either direction beyond buffer ±3SD; no single direction) at 10 µM | actives 4% (n = 2,400) | AID 493222, 2011;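 also: parental cells lack the transporter so any hit is non-specific; ratio is peak minus trough fluorescence over baseline after EC90 choline challenge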
Numbers stand for hits; i = inactive; nt = not tested or not shown. In the library only some 1.3% were active in any assay of this set; here they are far more common.

SMILES | CHT allo act | CHT block | procasp3 activ | proCasp7 act | others
COc1cc(OC)c2c(c1)O[C@@H](c1ccc(OC)c(OC)c1)[C@H](O)C2 | i | i | i | i
Oc1ccc(CC2CC3CCN2CC3)cc1O (stereo unspecified) | i | -16.1 | i | i | CHT block conf=12.5%;HEK293 CHT ctr=i
CCOc1cc(C=C2C(=O)NC(=O)NC2=O)ccc1OS(=O)(=O)c1ccccc1 | i | -7.29 | i | i | CHT block conf=36.1%;HEK293 CHT ctr=i
Cc1ccccc1-[n+]1c(-c2ccccc2)cc(-c2ccccc2)cc1-c1ccccc1 | 7.54 | i | i | i
C[C@]12CCC(=O)C[C@H]1CC[C@@H]1[C@@H]2CC[C@]2(C)[C@@H](O)CC[C@@H]12 | i | -5.31 | i | i
CC[C@H](C)/C=C(C)/C=C/C1=CC2=C(Cl)C(=O)[C@@](C)(OC(C)=O)C(=O)C2=CO1 | i | i | i | i
C[C@]12CCC(=O)C=C1CCC1C2CC[C@@]2(C)C1CC[C@@H]2O (stereo partly specified) | nt | nt | i | i
COC(=O)C1=C(c2cccc(OC)c2OC)C[C@@H]2CC[C@H]1N2C(=O)N1CCOCC1 | i | i | i | i
Cc1ccc2c(c1)[C@@H]1CN(C)CC[C@@H]1N2C(=O)Nc1cccc(C(F)(F)F)c1 | i | -7.18 | i | i | CHT block conf=25.9%;HEK293 CHT ctr=i
CN1C(=O)C(=Cc2coc3ccccc3c2=O)C(=O)N(C)C1=O | i | i | i | i
N=c1c[n+](CC23CC4CC(CC(C4)C2)C3)[n-]o1 | i | -5.61 | i | i | CHT block conf=37.1%;HEK293 CHT ctr=i
Cc1ccccc1CCNCc1cc2cccc(C)c2[nH]c1=O | i | -8.67 | i | i | CHT block conf=17.6%;HEK293 CHT ctr=i
Nc1ccccc1-[n+]1c(-c2ccccc2)cc(-c2ccccc2)cc1-c1ccccc1 | i | i | i | i
Cc1ccc2c(c1)C1CN(C)CCC1N2C(=O)c1cn(-c2ccccc2)nc1-c1ccccc1 (stereo unspecified) | i | i | i | i
CC(C)CNC(=O)c1c(N)n(Cc2ccc3c(c2)OCO3)c2nc3ccccc3nc12 | i | i | i | 71.4 | PC3 dual counter=i;Procasp7 act=i
Cc1ccc(N)c(C(=O)c2ccc(Br)cc2)c1 | i | -5.11 | i | i | CHT block conf=i;HEK293 CHT ctr=i
Cc1ccc2c(c1)C1CN(C)CCC1N2C(=O)CCCN1C(=O)c2cccc3cccc(c23)C1=O (stereo unspecified) | i | -5.93 | i | i | CHT block conf=50.4%;HEK293 CHT ctr=i
Cc1ccc(NC2=NCCCS2)c(C)c1C | i | i | i | i
OCC12CO[C@@H]3c4ccccc4[C@H](OC1)N32 (stereo partly specified) | i | i | i | i
C=CCn1c(O)c(C=Nc2ccc(OC)cc2C)c(=O)[nH]c1=O | i | i | i | i
CCCCCn1c(NC(=O)c2ccco2)c(C(=O)OCC)c2nc3ccccc3nc21 | i | -5.6 | i | i | CHT block conf=i;HEK293 CHT ctr=i
O=C(O)CN1C(=O)CN=C(c2ccccn2)c2cc(Cl)ccc21 | i | i | i | i
